According to ChEMBL document CHEMBL1129487, “In vivo biodistribution, pharmacokinetic parameters, and brain uptake of 5-halo-y-methoxy(or ethoxy)-5,6-dihydro-3'-azido-3'-deoxythymidine diastereomers as potential prodrugs of 3'-azido-3'-deoxythymidine” (J Med Chem, 1996):

How the values were obtained:
[1] = Partition coefficient for 1-octanol/water was evaluated; type: physicochemical
Mus musculus [2] = species: Mus musculus; test: Thymidine Influx Inhibition constant for the compound in fresh Murine Erythrocytes; type: functional
Outline: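 Erythrocytes from B6D2F1 mice, 10% hematocrit in HEPES-buffered saline, were given [methyl-3H]-thymidine (0.1–1.0 mM, four levels) with or without test compound (0.1–2.5 mM, four levels). Zero-trans influx ran 3 s and was stopped with 10 µM NBMPR (final). Cells were perchloric acid extracted and counted, with the zero-time blank subtracted. Ki came from a Dixon plot (1/v vs i), in duplicate.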

[3] = Half-life for the compound after intravenous administration into BALB/c Mice in plasma samples.; type: ADME, organism-based; settings: mouse
Outline: (§1)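 Tail-vein injection in Balb/c mice at 144 µmol/kg, dissolved in 10% DMSO/water. Three mice per time point were killed by CO2, and blood was taken by cardiac puncture. With FIAU as internal standard, supernatant was Sep-Pak extracted. AZT was quantified by C18 HPLC (water:methanol 7:3, 265 nm; detection limit about 0.5 µg/mL). AUC covers 0 to last sample; t1/2 is from a one-compartment model.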

Mus musculus [4] = test: Pharmacokinetic parameter AUC for the compound after intravenous administration into BALB/c Mice in plasma samples.; type: ADME, organism-based; set-up: concentration or dose not given beside the values; settings: in vivo; outline: as §1
Mus musculus [5] = species: Mus musculus; test: Percentage of total protein recovered in S3 which is the soluble fraction in mouse brain after Jugular Vein Injection; settings: in vivo, iv
Mus musculus [6] = species: Mus musculus; test: Distribution of analyte (pmol/mg) in mouse brain regions after Jugular Vein Injection into cerebellum; type: ADME, organism-based; settings: in vivo, iv
Mus musculus [7] = species: Mus musculus; test: Distribution of analyte (pmol/mg) in mouse brain regions after Jugular Vein Injection into striatum; type: ADME, organism-based; settings: in vivo, iv
Mus musculus [8] = species: Mus musculus; test: Distribution of analyte (pmol/mg) in mouse brain regions after Jugular Vein Injection into hippocampus; type: ADME, organism-based; settings: in vivo, iv
Mus musculus [9] = species: Mus musculus; test: Distribution of analyte (pmol/mg) in mouse brain regions after Jugular Vein Injection into rest of the brain; type: ADME, organism-based; settings: in vivo, iv
Mus musculus [10] = species: Mus musculus; test: Distribution of analyte (pmol/mg) in mouse brain regions after Jugular Vein Injection into pons and medulla; type: ADME, organism-based; settings: in vivo, iv
Mus musculus [11] = species: Mus musculus; test: Quantity of anylate in S3 which is the soluble fraction in mouse brain after Jugular Vein Injection; type: functional
Outline: (§2)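 Brains were pooled from five mice, with cerebella removed, in 0.32 M sucrose. Homogenate was centrifuged at 0-4 °C: P1 at 1000g 10 min, P2 at 10000g 30 min, P3 at 100000g 1 h, S3 supernatant. Protein was by Lowry. Pellets were Protosol-solubilized at 55 °C, then counted by combustion/scintillation.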

Mus musculus [12] = species: Mus musculus; test: Percentage of radioactivity in P2 subregion in mouse brain that contains myelin fragments, synaptosomes (pinched-nerve endings), and mitochondria after Jugular Vein Injection; type: ADME, organism-based; settings: in vivo, iv; outline: as §2
Mus musculus [13] = species: Mus musculus; test: Percentage of total protein recovered in P3 subregion in mouse brain that contains microsomal fraction after Jugular Vein Injection; type: ADME, organism-based; settings: iv; outline: as §2
Mus musculus [14] = species: Mus musculus; test: Distribution of analyte (pmol/mg) in mouse brain regions after Jugular Vein Injection into hypothalamus; type: ADME, organism-based; settings: in vivo, iv
Mus musculus [15] = species: Mus musculus; test: Quantity of anylate in P2 subregion in mouse brain that contains myelin fragments, synaptosomes (pinched-nerve endings), and mitochondria after Jugular Vein Injection; type: functional, organism-based; outline: as §2
Mus musculus [16] = species: Mus musculus; test: Percentage of radioactivity in P3 subregion in mouse brain that contains microsomal fraction after Jugular Vein Injection; type: ADME, organism-based; settings: in vivo, iv; outline: as §2
Mus musculus [17] = species: Mus musculus; test: Percentage of total protein recovered in P2 subregion in mouse brain that contains myelin fragments, synaptosomes (pinched-nerve endings), and mitochondria after Jugular Vein Injection; type: ADME, organism-based; settings: in vivo, iv; outline: as §2
Mus musculus [18] = species: Mus musculus; test: Quantity of anylate in P1 subregion in mouse brain that contains nuclei and cell debris, after Jugular Vein Injection; type: functional; outline: as §2
Mus musculus [19] = species: Mus musculus; test: Quantity of anylate in P3 subregion in mouse brain that contains microsomal fraction after Jugular Vein Injection; type: functional, organism-based; outline: as §2
Mus musculus [20] = species: Mus musculus; test: Percentage of radioactivity in P1 subregion in mouse brain that contains nuclei and cell debris, after Jugular Vein Injection; type: ADME, organism-based; settings: in vivo, iv; outline: as §2
Mus musculus [21] = species: Mus musculus; test: Percentage of total protein recovered in P1 subregion in mouse brain that contains nuclei and cell debris, after Jugular Vein Injection; type: ADME, organism-based; settings: in vivo, iv; outline: as §2
Mus musculus [22] = species: Mus musculus; test: Percentage of radioactivity in S3 which is the soluble fraction in mouse brain after Jugular Vein Injection; type: ADME, organism-based; settings: in vivo, iv; outline: as §2
Mus musculus [23] = species: Mus musculus; test: Distribution of analyte (pmol/mg) in mouse brain regions after Jugular Vein Injection into cortex; type: ADME, organism-based; settings: in vivo, iv
[24] = Concentration in mouse blood 90 min post injection at a dose 240 mocromol/kg; type: ADME; settings: whole blood
Outline: (§3)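 Balb/c mice given 240 µmol/kg iv of the test diastereomer (10% DMSO/water vehicle, tail vein). Blood was drawn by cardiac puncture into heparinized syringe at 15, 20, 60 and 90 min. FIAU was added as internal standard, and the sample was extracted by Sep-Pak. AZT and parent were measured by C18 HPLC (water:methanol 7:3, UV 265 nm). Values are the average of two experiments.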

[25] = Concentration in mouse blood 15 min post injection at a dose 240 mocromol/kg; type: ADME, organism-based; settings: whole blood; outline: as §3
[26] = Concentration in mouse blood 20 min post injection at a dose 240 mocromol/kg; type: ADME, organism-based; settings: whole blood; outline: as §3
[27] = Concentration in mouse blood 60 min post injection at a dose 240 mocromol/kg; type: ADME, organism-based; settings: whole blood; outline: as §3

CO[C@@H]1N(C2CC(N=[N+]=[N-])C(CO)O2)C(=O)NC(=O)[C@@]1(C)I (stereo not given in full)
Partition coefficient [1]: 18.8
Ki (Mus musculus [2]): 200 µM
half-life [3]: 149 min
AUC (Mus musculus [4]): 9820 ng·h/mL

CO[C@H]1N(C2CC(N=[N+]=[N-])C(CO)O2)C(=O)NC(=O)[C@]1(C)Br (stereo not given in full)
Partition coefficient [1]: 13.2
Distribution (Mus musculus [5]): 24.9%
Distribution (Mus musculus [6]): 0.72 pmol/mg
Distribution (Mus musculus [7]): 0.88 pmol/mg
Distribution (Mus musculus [8]): 0.71 pmol/mg
Distribution (Mus musculus [9]): 0.71 pmol/mg
Distribution (Mus musculus [10]): 0.66 pmol/mg
Quantity (Mus musculus [11]): 21.8 pmol/mg
Distribution (Mus musculus [12]): 5.6%
Distribution (Mus musculus [13]): 8.7%
Distribution (Mus musculus [14]): 1.32 pmol/mg
Quantity (Mus musculus [15]): 0.65 pmol/mg
Ki (Mus musculus [2]): 450 µM
half-life [3]: 41.8 min
Distribution (Mus musculus [16]): 1.4%
Distribution (Mus musculus [17]): 53.1%
AUC (Mus musculus [4]): 6740 ng·h/mL
Quantity (Mus musculus [18]): 2.08 pmol/mg
Quantity (Mus musculus [19]): 0.98 pmol/mg
Distribution (Mus musculus [20]): 4.6%
Distribution (Mus musculus [21]): 13.3%
Distribution (Mus musculus [22]): 88.4%
Distribution (Mus musculus [23]): 0.71 pmol/mg

Cc1cn([C@H]2C[C@H](N=[N+]=[N-])[C@@H](CO)O2)c(=O)[nH]c1=O [ZIDOVUDINE]
Partition coefficient [1]: 1.3
concentration at […] [24]: < 1000 ng/mL
concentration at 0.25 h [25]: 2500 ng/mL
Ki (Mus musculus [2]): 1330 µM
half-life [3]: 23.5 min
AUC (Mus musculus [4]): 11800 ng·h/mL
concentration at 20 min [26]: 2500 ng/mL

CCO[C@H]1N(C2CC(N=[N+]=[N-])C(CO)O2)C(=O)NC(=O)[C@]1(C)Br (stereo not given in full)
Distribution (Mus musculus [5]): 27.5%
Distribution (Mus musculus [6]): 0.66 pmol/mg
Distribution (Mus musculus [7]): 0.85 pmol/mg
Distribution (Mus musculus [8]): 1.1 pmol/mg
Distribution (Mus musculus [9]): 0.83 pmol/mg
Distribution (Mus musculus [10]): 0.62 pmol/mg
Quantity (Mus musculus [11]): 27.8 pmol/mg
Distribution (Mus musculus [12]): 7.7%
Distribution (Mus musculus [13]): 17.6%
Distribution (Mus musculus [14]): 1.1 pmol/mg
Quantity (Mus musculus [15]): 1.62 pmol/mg
Distribution (Mus musculus [16]): 2.4%
Distribution (Mus musculus [17]): 43%
Quantity (Mus musculus [18]): 3.96 pmol/mg
Quantity (Mus musculus [19]): 1.21 pmol/mg
Distribution (Mus musculus [20]): 5.2%
Distribution (Mus musculus [21]): 11.9%
Distribution (Mus musculus [22]): 84.7%
Distribution (Mus musculus [23]): 0.66 pmol/mg

CO[C@H]1N(C2CC(N=[N+]=[N-])C(CO)O2)C(=O)NC(=O)[C@]1(C)Cl (stereo not given in full)
Partition coefficient [1]: 7.6
concentration at […] [24]: 1100 ng/mL
concentration at 0.25 h [25]: 28800 ng/mL
Ki (Mus musculus [2]): 360 µM
concentration at 1 h [27]: 16300 ng/mL
concentration at 20 min [26]: 12500 ng/mL

O=c1ccn([C@H]2C[C@H](O)[C@@H](CO)O2)c(=O)[nH]1 [DEOXYURIDINE]
Ki (Mus musculus [2]): 125 µM

CO[C@H]1N(C2CC(N=[N+]=[N-])C(CO)O2)C(=O)NC(=O)[C@@]1(C)Cl (stereo not given in full)
Partition coefficient [1]: 3.3
Ki (Mus musculus [2]): > 1500 µM

CO[C@@H]1N(C2CC(N=[N+]=[N-])C(CO)O2)C(=O)NC(=O)[C@@]1(C)Br (stereo not given in full)
Partition coefficient [1]: 16.7
Ki (Mus musculus [2]): 500 µM
half-life [3]: 31.1 min
AUC (Mus musculus [4]): 13500 ng·h/mL

CO[C@H]1N(C2CC(N=[N+]=[N-])C(CO)O2)C(=O)NC(=O)[C@]1(C)I (stereo not given in full)
Partition coefficient [1]: 10.6
Ki (Mus musculus [2]): 350 µM
half-life [3]: 33.6 min
AUC (Mus musculus [4]): 12500 ng·h/mL
